Screening results as filed in PubChem.
697 NFkB inh – inhibitors of PMA/ionomycin-induced NF-kB reporter, 697 cells, primary screen, B-cell NF-kB inhibitor project, cell-based, luminescence, uHTS; actives 0.33% (n = 330,000); AID 435022, 2010; inhibition, % at 4 µM; 697 B-cell NF-kB luciferase reporter, 16 h; in the data active = inhibition above about 35%
miR-122 sensor – miR-122 Renilla sensor signal increase in Huh7, primary screen, miR-122 inhibitor project, cell-based, single point, plate reader. actives 0.3% (n = 340,000). Huh7 miR-122 Renilla luciferase sensor, 48 h; neutral wells = 0, positive control = 100. activation (reporter increase), % at 12.5 µM;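 active = mean replicate activation score at least 90 and every replicate individually at or above 90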;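 also: higher luciferase means less miR-122 activity so hits act as miR-122 inhibitors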
FGF22 binding – binders of human FGF22 protein, primary screen, FGF22 synaptogenesis inhibitor project, biophysical, thermal shift, single point. actives 1.5% (n = 340,000). activity (Tm shift, normalised), % at 9.99 µM. recombinant FGF22 thermal shift, SYPRO orange fluorescence; percent of sucrose octasulfate shift, DMSO zero;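 active = mean Tm shift, scaled 0 neutral to 100 positive control, at about 1.3% or above, every replicate too, limit read from the data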
Target sequence (Q9HCT0 whole entry, looked up): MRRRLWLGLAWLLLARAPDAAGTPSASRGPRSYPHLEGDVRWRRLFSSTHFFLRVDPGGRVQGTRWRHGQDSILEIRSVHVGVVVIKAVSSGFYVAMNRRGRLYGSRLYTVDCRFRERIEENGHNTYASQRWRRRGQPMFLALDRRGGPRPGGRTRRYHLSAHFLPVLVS
NR2E3 ag-1 – inhibitors of NR2E3-RetCOR corepressor binding, primary screen, NR2E3 agonist project, biochemical, TR-FRET, GST-NR2E3, biotin-RetCOR | actives 0.12% (n = 320,000) | AID 2300, 2010 | inhibition of corepressor binding, % at 4.78 µM | Photoreceptor-specific nuclear receptor (Homo sapiens), Q9Y5X4 | 1536-well;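 active = percent inhibition above the cutoff of mean plus 3 SD of all tested compounds, set per screening campaign, cut at about 20% in these data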;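 also: 0% = DMSO wells and 100% = biotin wells as full block of FRET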
Target sequence (Q9Y5X4 whole entry, looked up): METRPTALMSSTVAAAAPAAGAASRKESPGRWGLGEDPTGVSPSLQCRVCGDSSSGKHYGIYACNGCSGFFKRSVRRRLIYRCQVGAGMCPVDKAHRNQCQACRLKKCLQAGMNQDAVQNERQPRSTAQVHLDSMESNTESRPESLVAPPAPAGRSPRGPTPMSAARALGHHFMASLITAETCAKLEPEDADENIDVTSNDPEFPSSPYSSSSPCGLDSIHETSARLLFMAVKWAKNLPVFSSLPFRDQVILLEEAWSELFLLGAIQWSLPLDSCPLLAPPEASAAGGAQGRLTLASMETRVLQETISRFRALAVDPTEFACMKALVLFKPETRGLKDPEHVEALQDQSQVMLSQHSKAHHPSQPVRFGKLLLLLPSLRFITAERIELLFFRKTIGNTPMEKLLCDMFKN
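Test system: GST-NR2E3 and biotin-RetCOR proteins | Quantity: 1.35 nM GST-tagged NR2E3 final | Medium: Tris pH 7.5 | Also added: 7 nM biotin-RetCOR | Dosing: Compound at 4.8 µM, single dose | Timing: 5 h at 4 °C | Detection: Time-resolved FRET | Read-out basis: Percent inhibition | Benchmarks: Biotin wells as high control, 0.6% DMSO wells as low control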
NR2E3 ag-2 – NR2E3 agonists in two-hybrid cells, primary screen, cell-based, luminescence, CHO-S, Gal4-NCOR/VP16-NR2E3. Photoreceptor-specific nuclear receptor (Homo sapiens), Q9Y5X4. luciferase. inhibition of corepressor binding, % at 3.98 µM. actives 0.35% (n = 360,000). AID 602229, 2012;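 active = inhibition above the mean of all tested compounds plus 3 SD, cut at about 70% in these data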;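 also: 0% = DMSO with NR2E3 transfected cells and 100% = cells lacking NR2E3 construct; higher means lower luciferase signal from less NR2E3 corepressor binding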
Jurkat NFkB inh – inhibitors of induced NF-kB luciferase reporter, primary screen, TCR NF-kB activation inhibitor project, cell-based, luminescence, uHTS | inhibition, % at 4 µM | actives 0.53% (n = 330,000) | Jurkat, PMA/ionomycin-induced NF-kB luciferase reporter; in the data active = inhibition above about 50%
NR2E3 ag confirm – NR2E3 agonist confirmation in cells, cell-based, luminescence, CHO-S two-hybrid; actives 51% (n = 2,300); shares compounds with NR2E3 ag-2; inhibition, % at 3.98 µM; AID 624378, 2012; CHO-S mammalian two-hybrid NR2E3-NCOR, luciferase luminescence;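 active = average inhibition above a cutoff equal to the mean inhibition of all tested compounds plus one SD, cut at about 70% in these data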;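 also: 0% = DMSO in NR2E3 cells and 100% = DMSO in cells lacking NR2E3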
GAL4-VP16 luc – GAL4-VP16 reporter modulators, confirmation, counter-screen for NR2E3 agonist project, cell-based, luminescence, CHO-S, high throughput. shares compounds with NR2E3 ag-2. CHO-S GAL4-VP16 luciferase reporter. inhibition, % at 3.98 µM. actives 29% (n = 2,300). AID 624379, 2012;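 active = mean inhibition above a cutoff equal to the average over all tested compounds plus one standard deviation, cut at about 70% in these data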;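 also: luciferase from a UAS reporter driven by GAL4-VP16 transactivation; 0% = DMSO with VP16-transfected cells and 100% = DMSO with cells lacking VP16; higher means less reporter light so more repression of VP16 activity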
Active calls of the source: *; nt = no result given; [ ] = dose if it differs, or a comment. Only some compounds are listed: those with a hit (about 2.2% of all), similar ones and a draw of the others.

SMILES | 697 NFkB inh | miR-122 sensor | FGF22 binding | NR2E3 ag-1 | NR2E3 ag-2 | Jurkat NFkB inh | NR2E3 ag confirm | GAL4-VP16 luc
Cc1cc(S(=O)(=O)NCc2ccncc2)c(C)cc1Br | 0 | 60 | 0 | -1 | 101* | 37 | 94* | 82*
CCCc1ccc(S(=O)(=O)N2CCN(C(C)C(=O)NCc3ccc(OC)cc3)CC2)cc1 (centres undefined) | -16 | 1 | 0 | 1 | 49 | 18 | 27 | 32
O=C(Nc1nccs1)c1ccc(S(=O)(=O)NCC2CCCCC2)cc1 | -22 | -19 | nt | 0 | 58 | 37 | 59 | 65
COc1cc(NS(=O)(=O)c2ccc(-n3cccn3)cc2)cc(OC)c1 | nt | 95* | nt | nt | 51 | nt | 55 | 47
Cc1ccc(S(=O)(=O)N2[C@@H](c3ccc(C(C)(C)C)cc3)C(C(=O)O)=CC[C@H]2c2cccc(Cl)c2)cc1 | -18 | nt | nt | nt | 84* | 5 | 70 | 29
Cc1c(C(C)(C)C)s/c(=N/S(=O)(=O)c2ccccc2)n1C | 2 | 21 | 0 | 5 | -5 | -11 | nt | nt
Fc1ccc(Nc2nc(N3CCOCC3)nc(N3CCOCC3)n2)cc1 | -6 | 1 | 0 | 0 | 10 | -15 | nt | nt
CC(=O)N1c2ccc(S(=O)(=O)NCC3CCC(C(=O)Nc4cc(C)ccn4)CC3)cc2CC1C (centres undefined) | -61 | -11 | 0 | 1 | 48 | 31 | 52 | 40
CCc1cccc(NS(=O)(=O)c2ccc3c(c2)n(C)c(=O)n3C)c1 | -30 | 117* | 0 | -1 | 64 | -4 | 58 | 44
CC1=C(C(=O)N(C)C)CC(CC(=O)NC2CC2)C(=O)N1Cc1ccccc1 (centres undefined) | nt | -5 | 0 | nt | -48 | nt | nt | nt
O=C(CSc1nc2ccccc2s1)CSc1nc2ccccc2s1 | 7 | -2 | 0 | 4 | -44 | -3 | nt | nt
CNC(=O)COC(=O)c1ccc(NS(=O)(=O)c2ccc3c(c2)OCCO3)cc1 | 6 | nt | 0 | 2 | 14 | 3 | nt | nt
Cc1cc(NC(=O)c2ccc3c(c2)OCCO3)ccc1NC(=O)c1cc2ccccc2o1 | -5 | -26 | 0 | 4 | -57 | -16 | nt | nt
O=C(Cn1cnc2ccccc21)Nc1ccc(SC(F)F)cc1 | -22 | -10 | 0 | 4 | 68 | 43 | 94* | 78*
Brc1ccc(-c2nnc3c4ccccc4nc(N4CCOCC4)n23)cc1 | -43 | 2 | nt | 0 | 80* | 14 | 15 | -21
CCc1ccc(CN(C)C(=O)c2cc(COc3cccc4cnccc34)on2)cc1 | -13 | 3 | 0 | 4 | 108* | 43 | 98* | 89*
Cc1c(C(=O)Nc2nc(-c3ccccn3)cs2)oc2ccccc12 | 1 | -3 | nt | 0 | 34 | -1 | nt | nt
COc1ccc(CNS(=O)(=O)c2ccc3c(c2)CC(C)N3C(=O)C2CC2)cc1 (centres undefined) | -33 | -6 | 0 | 1 | 95* | 7 | 89* | 75*
CCNC(=O)C[C@H]1CC[C@@H]2[C@H](COc3ccc(NC(=O)Nc4cccc(F)c4)cc3C(=O)N2C)O1 | nt | -4[16.7 µM] | -1 | nt | nt | nt | nt | nt
C[C@H]1CN([C@@H](C)CO)C(=O)c2cccc(NC(=O)NC3CCCCC3)c2O[C@@H]1CN(C)Cc1ccccc1 | nt | 18[16.7 µM] | 0 | nt | nt | nt | nt | nt
Cn1cc(CN2CCC(C(O)c3cccs3)CC2)c(-c2ccccc2F)n1 (centres undefined) | -4 | -6 | 0 | 0 | 19 | 1 | nt | nt
CCN(CC(=O)NCc1ccc(Cl)cc1)C(=O)c1ccc2cc(OC)ccc2c1 | -5 | 18 | 0 | 8 | 51 | -5 | 28 | 61
C[C@H]1CN([C@@H](C)CO)S(=O)(=O)c2ccc(-c3ccncc3)cc2O[C@@H]1CN(C)S(C)(=O)=O | nt | 5[16.7 µM] | 0 | nt | nt | nt | nt | nt
Cc1nc2ccccc2cc1OCc1ccccc1 | -41 | -24 | nt | -1 | 73* | 19 | 70* | 66
COCCNC(=O)C[C@@H]1CC[C@@H]2[C@H](COC[C@H](O)CN2Cc2cccc(-c3ccncc3)c2)O1 | nt | 11[16.7 µM] | 0 | nt | nt | nt | nt | nt
SMILES | 697 NFkB inh | miR-122 sensor | FGF22 binding | NR2E3 ag-1 | NR2E3 ag-2 | Jurkat NFkB inh | NR2E3 ag confirm | GAL4-VP16 luc
C[C@@H]1CN([C@H](C)CO)C(=O)CCCn2cc(nn2)CO[C@@H]1CN(C)Cc1cccc(C(F)(F)F)c1 | nt | -2[16.7 µM] | nt | nt | nt | nt | nt | nt
Nc1nc(-c2ccccn2)nc(N)c1Cc1ccc(Cl)cc1Cl | 5 | -1 | 0 | 3 | 91* | -16 | 100* | 49
COc1cnc(-c2ccccn2)nc1Sc1c(Cl)cccc1Cl | -17 | -1 | nt | 1 | 91* | 18 | 24 | 3
O=[N+]([O-])c1cc(-c2ccccc2)cc([N+](=O)[O-])c1O | nt | -5 | nt | nt | 79* | nt | 100* | 89*
CC(=O)c1sc(NC(=O)C2CCN(c3ncnc4sc(C)c(C)c34)CC2)nc1-c1ccccc1 | 11 | -2 | 0 | 12 | 20 | 10 | nt | nt
COc1ccccc1-c1ccc([C@H]2[C@@H](CO)N3CCCCN(C(=O)NC4CCCC4)C[C@@H]23)cc1 | nt | -5[16.7 µM] | 0 | nt | nt | nt | nt | nt
C[C@H]1CN([C@@H](C)CO)C(=O)c2cc(C#CC3CCCC3)cnc2O[C@@H]1CN(C)Cc1ccncc1 | nt | -27[16.7 µM] | 0 | nt | nt | nt | nt | nt
S=C(Nc1ccccc1)Nc1ccc(OCc2ccc(Cl)cc2Cl)cc1 | 4 | 3 | nt | 3 | 75* | -2 | 65 | 61
Cc1cc(CSc2nc(C)cc(=O)[nH]2)c2ncccc2c1 | -1 | nt | 43* | -3 | 86* | 13 | 94* | 72*
Cc1nc2ccc(NS(=O)(=O)c3ccc(Br)cc3)cc2s1 | -1 | 13 | 0 | 1 | 85* | 2 | 97* | 76*
COc1ccc(CNS(=O)(=O)c2ccc3c(c2)CCN3C(=O)C2CC2)cc1 | 5 | -6 | nt | 1 | 49 | 18 | 58 | 48
C[C@H]1CN([C@@H](C)CO)C(=O)c2cccc(NC(=O)Nc3ccc4c(c3)OCO4)c2O[C@H]1CN(C)S(=O)(=O)c1cccs1 | nt | 3[16.7 µM] | 0 | nt | nt | nt | nt | nt
OC1(c2cccc(C(F)(F)F)c2)CCN(c2ncnc3c2[nH]c2ccccc23)CC1 | -21 | 11 | nt | 3 | 60 | -38 | 40 | 28
COc1cccc(C(=O)/C=C/Nc2ccc(NC(C)=O)cc2)c1 | -54 | nt | 0 | 1 | -40 | -48 | nt | nt
